Key:
[1] = system: MuRF1 mRNA expression in C2C12 myotubes; assay: MuRF1 mRNA expression in dexamethasone-treated myotubes; format: cell-based, Murine; details: DEX 10 μmol/L, 24 h
Outline: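 Differentiated C2C12 myotubes (2% horse serum) were pre-treated for 2 h with test compound (0.1–10 μmol/L, DMSO) or DMSO alone before dexamethasone. Total RNA was reverse-transcribed with random hexamers. Quantitative RT-PCR used a LightCycler with FRET detection. MuRF1 was normalised to hypoxanthine phosphoribosyltransferase mRNA (60°C annealing). Mean ± SEM; one-way ANOVA, Bonferroni.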

[2] = system: C57BL/6 mice with MCT-induced cardiac cachexia; format: in vivo; details: MCT 600 mg/kg weekly, 6 weeks
[3] = system: diaphragm muscle of MCT-treated C57BL/6 mice; assay: In vitro contractile function of diaphragm muscle bundles from treated mice; format: in vivo; details: MCT 600 mg/kg weekly, 6 weeks, vs sham
Outline: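 C57BL/6 mice (8 weeks) got MCT or saline s.c.; compound was given at 0.1% w/w in chow from 1 week before MCT. Diaphragm bundles at optimal length in buffer pH ~7.4 (95% O2–5% CO2, ~22°C) were equilibrated 15 min, then force–frequency tested (1–300 Hz) plus isotonic loads. Specific force N/cm2 (density 1.06), velocity Lo/s, power = velocity × force; n = 16/group.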

Row | SMILES | increase in MuRF1 mRNA expression relative to untreated cells [1] | body weight loss ([2]; normal chow (sham gained 7.9 ± 0.8%)) [%] | lower TA fibre CSA ([2]; vs sham) | reduction in TA muscle weight ([2]; vs sham) | effect on isometric forces [3] | reduction of peak power [3] | reduction of peak shortening velocity [3]
1 | C[C@@H]1C[C@H]2[C@@H]3CCC4=CC(=O)C=C[C@]4(C)[C@@]3(F)[C@@H](O)C[C@]2(C)[C@@]1(O)C(=O)CO [Dexamethasone, dexamethasone] | approximately 2 fold | – | – | – | – | – | –
2 | C[C@H]1C(=O)O[C@@H]2CCN3CC=C(COC(=O)[C@](C)(O)[C@]1(C)O)[C@H]23 [MCT, monocrotaline] | – | 0.7 ± 0.6 | ~ 20% | ~ 10% | no significant effects | ~ 20% | ~ 20%
